Data set [1] in a line: Cardiotonic activity in guinea pig left atrial muscles assessed as minimum positive inotropic effective concentration causing myocardial contraction. The class given is functional, Cavia porcellus, Muscle tissue. The procedure, abridged: (§1)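 Guinea pig left atrial or right ventricular strips were perfused with Tyrode's solution, held at 1 g tension and paced at 2 Hz (2 ms, twice threshold). After about 60 min stabilisation, drug was added cumulatively. PIECmin was recorded as the lowest concentration that increased myocardial contraction.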

A short description of data set [2]: Cardiotonic activity in guinea pig right ventricular muscles assessed as minimum positive inotropic effective concentration causing myocardial contraction. The class given is functional, Cavia porcellus, Muscle tissue. The gist of the method: as §1
A short description of data set [3]: Cardiotonic activity in guinea pig left atrial muscles assessed as maximum positive inotropic effective concentration causing myocardial contraction relative to basal level. The data set is classed as functional, Cavia porcellus, Muscle tissue. The gist of the method:
(§2)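 Isolated left atrial or right ventricular strips from adult guinea pigs (300–500 g; pentobarbital 25 mg/kg i.p.; heart retrogradely perfused with Tyrode's, pH not stated). Tissue held at 1 g tension, paced at 2 Hz (2 ms pulses, twice threshold), stabilised about 60 min, then given cumulative drug additions. Maximal inotropic effect taken at the concentration just before arrhythmia onset.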

The nature of data set [4]: Cardiotonic activity in guinea pig right ventricular muscles assessed as maximum positive inotropic effective concentration causing myocardial contraction relative to basal level. The class given is functional, Cavia porcellus, Muscle tissue. The procedure, abridged: as §2
Data set [5] is described as follows: Safety index, ratio of arrhythmogenic concentration to minimum positive inotropic effective concentration causing myocardial contraction in guinea pig left atrial muscles. The class given is toxicity, tissue-based, Cavia porcellus, Muscle tissue. The following applies: isolated left atrial muscles. The procedure, abridged:
(§3)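 Paced guinea pig left atrial or right ventricular strips (1 g tension, 2 Hz) received cumulative drug addition. The lowest concentration raising contraction (PIECmin) and the concentration inducing arrhythmia were both recorded. Safety index was calculated as the ratio of the arrhythmogenic concentration to PIECmin.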

Data set [6] in a line: Safety index, ratio of arrhythmogenic concentration to minimum positive inotropic effective concentration causing myocardial contraction in guinea pig right ventricular muscles. The following applies: isolated right ventricular muscles. The class given is toxicity, tissue-based, Cavia porcellus, Muscle tissue. The procedure, abridged:
as §3

The species entered for a further data set is Cavia porcellus. Kind of data set: Inhibition of Na(+)/K(+)-ATPase in guinea pig atria by whole cell patch clamp method. A general note: In patch-clamp work, channel activity is measured electrically.

For the molecule `C[C@H]1O[C@@H](O[C@H]2CC[C@]3(C=O)[C@H]4CC[C@]5(C)[C@@H](C6=CC(=O)OC6)CC[C@]5(O)[C@@H]4CC[C@]3(O)C2)[C@H](O)[C@H](O)[C@H]1O` [DESGLUCOCHEIROTOXIN], the Activity turned out to be 0.05 µM in data set [1], 0.5 µM in data set [2], 300% in data set [3] and 300% in data set [4]. The values for the selectivity ratio in data set [5] and in data set [6] were 50 and 10, respectively.

As to `C[C@H]1O[C@H](O[C@H]2CC[C@]3(C=O)[C@H]4CC[C@]5(C)[C@@H](C6=CC(=O)OC6)CC[C@]5(O)[C@@H]4CC[C@]3(O)C2)[C@H](O)[C@H](O[C@@H]2O[C@H](CO)[C@@H](O)[C@H](O)[C@H]2O)[C@@H]1O` [GLUCOSTROPHALLOSIDE], the Activity in data set [1] turned out to be 0.25 µM; in data set [2], 1 µM; in data set [3] it was 489%; in data set [4] it was 350%. The selectivity ratio in data set [5] and in data set [6] was 10 in each case.

In the case of `C[C@@H]1O[C@H](O[C@H]2CC[C@@]3(C=O)[C@H](CC[C@@H]4[C@@H]3CC[C@]3(C)[C@@H](C5=CC(=O)OC5)CC[C@]43O)C2)[C@H](O)[C@H](O)[C@H]1O` [MALAYOSIDE], the Activity in data set [1] came out at 0.25 µM; in data set [2], 0.25 µM; in data set [3], 660%; in data set [4], 464%. The selectivity ratio worked out at 20 in data set [5] and 24 in data set [6]. Also, the inhibition entry in the data set listed under Cavia porcellus is “Dose-dependent effect”.

Regarding `C[C@@H]1O[C@@H](O[C@H]2C[C@@H](O)[C@]3(CO)[C@H]4[C@H](O)C[C@]5(C)[C@@H](C6=CC(=O)OC6)CC[C@]5(O)[C@@H]4CC[C@]3(O)C2)[C@H](O)[C@H](O)[C@H]1O` [OUABAIN], the Activity in data set [1] came out at 0.05 µM; in data set [2], 0.05 µM; in data set [3], 775%; in data set [4], 249%. Moreover, the selectivity ratio in data set [5] and in data set [6] was 20 throughout.

For the molecule `C[C@@H]1O[C@H](O[C@H]2CC[C@]3(C)[C@H]4CC[C@]5(C)[C@@H](C6=CC(=O)OC6)CC[C@]5(O)[C@@H]4CC[C@]3(O)C2)[C@H](O)[C@H](O)[C@H]1O` [PERIPLORHAMNOSIDE], the Activity in data set [1] amounted to 0.05 µM; in data set [2] it was 0.25 µM; in data set [3], 381%; in data set [4], 355%. The selectivity ratio in data set [5] is 11; in data set [6], 8.8.

For `C[C@]12CC[C@H]3[C@@H](CC[C@]4(O)C[C@@H](O)CC[C@]34C=O)[C@@]1(O)CC[C@@H]2C1=CC(=O)OC1` [STROPHANTHIDIN], the Activity in data set [1] is 1 µM; in data set [2], 4.8 µM; in data set [3], 165%; in data set [4], 240%. In addition, the selectivity ratio turned out to be 9 in data set [5] and 8.7 in data set [6].

Turning to `C[C@]12CC[C@H]3[C@@H](CC[C@]4(O)C[C@@H](O)CC[C@]34CO)[C@@]1(O)CC[C@@H]2C1=CC(=O)OC1` [STROPHANTHIDOL], the Activity was 1.25 µM in data set [1], 0.3 µM in data set [2], 205% in data set [3] and 408% in data set [4]. In addition, the selectivity ratio is 6.3 in data set [5] and 65 in data set [6].

The values are drawn from ChEMBL document CHEMBL1177741, “Cardiac glycosides from Antiaris toxicaria with potent cardiotonic activity” (J Nat Prod, 2010).
